Measurements reported in ChEMBL document CHEMBL4190394, “Discovery of Novel Pazopanib-Based HDAC and VEGFR Dual Inhibitors Targeting Cancer Epigenetics and Angiogenesis Simultaneously” (J Med Chem, 2018).
Activity calls are given as the source filed them. No cut-off for these calls is given here.

Legend:
Histone deacetylase = assay type: protein assay, Homo sapiens
[1] = molecular target: T1, Vascular endothelial growth factor receptor 2 (Homo sapiens, UniProt P35968); assay: Inhibition of VEGFR-2 (unknown origin) at 0.2 uM after 40 mins by kinase-Glo assay relative to control
T1 sequence (P35968 whole entry): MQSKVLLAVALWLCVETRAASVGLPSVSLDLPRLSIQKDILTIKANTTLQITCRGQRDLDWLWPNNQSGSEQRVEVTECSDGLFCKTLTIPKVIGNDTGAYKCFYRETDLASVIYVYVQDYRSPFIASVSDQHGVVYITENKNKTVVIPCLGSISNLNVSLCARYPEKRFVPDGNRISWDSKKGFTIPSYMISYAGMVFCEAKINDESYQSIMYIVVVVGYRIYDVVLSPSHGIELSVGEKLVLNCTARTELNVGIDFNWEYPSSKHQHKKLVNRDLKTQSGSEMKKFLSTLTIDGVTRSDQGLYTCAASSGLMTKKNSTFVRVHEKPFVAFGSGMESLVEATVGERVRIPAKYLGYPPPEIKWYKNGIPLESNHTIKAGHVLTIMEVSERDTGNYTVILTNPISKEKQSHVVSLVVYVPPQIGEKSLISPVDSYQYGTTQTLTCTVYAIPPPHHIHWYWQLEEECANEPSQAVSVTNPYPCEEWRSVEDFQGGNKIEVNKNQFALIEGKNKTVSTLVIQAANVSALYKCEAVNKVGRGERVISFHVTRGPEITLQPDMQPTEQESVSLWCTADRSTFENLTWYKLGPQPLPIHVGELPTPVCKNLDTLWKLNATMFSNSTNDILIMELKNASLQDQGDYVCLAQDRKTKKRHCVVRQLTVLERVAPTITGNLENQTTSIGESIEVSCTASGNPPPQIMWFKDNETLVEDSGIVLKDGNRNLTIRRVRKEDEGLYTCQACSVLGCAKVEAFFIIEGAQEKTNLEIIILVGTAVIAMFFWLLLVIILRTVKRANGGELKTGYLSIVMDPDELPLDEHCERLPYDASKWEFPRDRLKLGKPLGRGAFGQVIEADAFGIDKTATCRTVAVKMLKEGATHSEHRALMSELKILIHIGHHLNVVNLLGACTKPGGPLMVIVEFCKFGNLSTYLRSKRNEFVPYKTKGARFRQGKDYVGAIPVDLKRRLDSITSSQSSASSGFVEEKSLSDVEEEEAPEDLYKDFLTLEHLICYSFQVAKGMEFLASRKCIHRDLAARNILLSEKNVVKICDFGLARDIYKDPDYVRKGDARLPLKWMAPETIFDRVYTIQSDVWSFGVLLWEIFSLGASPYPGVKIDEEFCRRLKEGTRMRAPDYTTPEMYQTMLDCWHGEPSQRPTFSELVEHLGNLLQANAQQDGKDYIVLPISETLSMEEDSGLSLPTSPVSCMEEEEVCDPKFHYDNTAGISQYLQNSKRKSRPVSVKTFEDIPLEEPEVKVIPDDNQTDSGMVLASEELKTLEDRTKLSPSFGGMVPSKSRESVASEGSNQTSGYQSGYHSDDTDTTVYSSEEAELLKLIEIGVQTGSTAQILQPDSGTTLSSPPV
Summary of the method: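 VEGFR-2 tested at a single 200 nM concentration in a Kinase-Glo assay. Compound, kinase, substrate and ATP incubated 40 min at room temperature, then Kinase-Glo reagent added for 15 min and luminescence read. Inhibition rate reported. Replicates n ≥ 2.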

KG-1 = assay: Antiproliferative activity against human KG1 cells after 72 hrs by MTT assay; assay type: functional, cell-based; details: KG-1, 72 h
MOLT-4 = assay: Antiproliferative activity against human MOLT4 cells after 72 hrs by MTT assay; assay type: functional, cell-based; details: MOLT-4, 72 h
PC-3 = assay: Antiproliferative activity against human PC3 cells after 72 hrs by MTT assay; assay type: functional, cell-based; details: PC-3, 72 h
HEL = assay: Antiproliferative activity against human HEL cells after 72 hrs by MTT assay; assay type: functional, cell-based
K562 = assay: Antiproliferative activity against human K562 cells after 72 hrs by MTT assay; assay type: functional, cell-based; details: K562, 72 h
MDA-MB-231 = assay: Antiproliferative activity against human MDA-MB-231 cells after 72 hrs by MTT assay; assay type: functional, cell-based; details: MDA-MB-231, 72 h
ACHN = assay: Antiproliferative activity against human ACHN cells after 72 hrs by MTT assay; assay type: functional, cell-based
HT-1080 = assay: Antiproliferative activity against human HT1080 cells after 72 hrs by MTT assay; assay type: functional, cell-based; details: HT-1080, 72 h
HT-29 [2] = assay: Antiproliferative activity against human HT-29 cells after 72 hrs by MTT assay; assay type: functional, cell-based; details: HT-29, 72 h
HeLa = assay: Antiproliferative activity against human HeLa cells after 72 hrs by MTT assay; assay type: functional, cell-based
[3] = molecular target: T1, Vascular endothelial growth factor receptor 2; assay: Inhibition of VEGF-stimulated VEGFR2 phosphorylation in human HUVEC cells at 100 nM preincubated for 2 hrs followed by VEGF stimulation by Western blot analysis; assay type: cell-based
Summary of the method: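 HUVECs pretreated 2 h with compound or DMSO, then stimulated with VEGF (50 ng/ml). Cells lysed in ice-cold RIPA and protein measured by BCA. Lysates run on SDS-PAGE and immunoblotted for phospho-VEGFR-2, with total VEGFR-2 as loading control. Detection by ECL.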

AGS = assay: Antiproliferative activity against human AGS cells after 72 hrs by MTT assay; assay type: functional, cell-based
HT-29 [4] = assay: Antitumor activity against human HT-29 cells xenografted in BALB/c nu mouse assessed as tumor growth level at 50 mg/kg, po administered for 25 consecutive days measured every 3 days during compound dosing relative to control; assay type: functional
Summary of the method: (§1)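 HT-29 cells (1×10^7) implanted s.c. in right flank of male BALB/c-nu mice aged 5–6 weeks. At about 100 mm³ (day 10), mice randomized 6 per group and dosed orally for 25 consecutive days. Controls received PBS with 5% DMSO. T/C is mean RTV (Vt/V0) treated over control. TGI taken from final tumor weights. Student's two-tailed t test.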

HUVEC = assay: Antiangiogenic activity in human HUVEC cells assessed as reduction in capillary-like tubular network formation at 0.1 uM after 6 hrs by phase-contrast microscopy; assay type: functional, cell-based
Summary of the method: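 HUVECs trypsinized and seeded at 40000/well on Matrigel polymerized 0.5 h at 37 °C. Cells held 6 h at 37 °C in M199 with 5% FBS, with compound or DMSO. Tube formation viewed and photographed by phase-contrast microscopy at 200 magnification. Three independent experiments.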

HT-29 [5] = assay: Antitumor activity against human HT-29 cells xenografted in BALB/c nu mouse assessed as tumor growth inhibition at 50 mg/kg, po administered for 25 consecutive days measured every 3 days during compound dosing relative to control; assay type: functional; details: HT-29, po, read-out: TGI
Summary of the method: as §1

Thoracic aorta = assay: Antiangiogenic activity in Sprague-Dawley rat thoracic aorta ring assessed as reduction in micro-vessel growth at 5 uM treated every day for 6 days by matrigel-based inverted microscopic analysis relative to control; assay type: functional, tissue-based
Summary of the method: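 Aortas taken from 4–6-week-old Sprague–Dawley rats, cut into 1-mm rings and embedded in Matrigel. Rings held 30 min at 37 °C, 5% CO2, then treated daily for 6 days with compound or 0.5% DMSO vehicle. Microvessel outgrowth photographed on day 7 at ×200. Three independent experiments.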

Histone deacetylase 8 = Histone deacetylase 8 (Homo sapiens, UniProt Q9BY41); assay: Inhibition of HDAC8 (unknown origin) using fluorogenic Boc-Lys(trifluoroacetyl)-AMC as substrate preincubated for 5 mins followed by substrate addition measured after 30 mins by fluorescence-based assay
Sequence of Histone deacetylase 8 (Q9BY41 whole entry): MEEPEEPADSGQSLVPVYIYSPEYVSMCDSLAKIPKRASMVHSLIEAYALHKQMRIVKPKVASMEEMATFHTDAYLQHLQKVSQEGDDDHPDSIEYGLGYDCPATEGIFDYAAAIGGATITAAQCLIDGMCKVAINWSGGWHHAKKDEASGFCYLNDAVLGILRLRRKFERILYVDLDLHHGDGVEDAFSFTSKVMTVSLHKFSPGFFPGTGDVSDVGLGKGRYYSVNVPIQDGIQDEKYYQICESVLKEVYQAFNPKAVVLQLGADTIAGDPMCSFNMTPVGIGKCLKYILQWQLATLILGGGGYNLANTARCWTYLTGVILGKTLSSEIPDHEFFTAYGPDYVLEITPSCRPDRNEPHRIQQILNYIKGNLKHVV

Histone deacetylase 2 = Histone deacetylase 2 (Homo sapiens, UniProt Q92769)
Sequence of Histone deacetylase 2 (Q92769 whole entry): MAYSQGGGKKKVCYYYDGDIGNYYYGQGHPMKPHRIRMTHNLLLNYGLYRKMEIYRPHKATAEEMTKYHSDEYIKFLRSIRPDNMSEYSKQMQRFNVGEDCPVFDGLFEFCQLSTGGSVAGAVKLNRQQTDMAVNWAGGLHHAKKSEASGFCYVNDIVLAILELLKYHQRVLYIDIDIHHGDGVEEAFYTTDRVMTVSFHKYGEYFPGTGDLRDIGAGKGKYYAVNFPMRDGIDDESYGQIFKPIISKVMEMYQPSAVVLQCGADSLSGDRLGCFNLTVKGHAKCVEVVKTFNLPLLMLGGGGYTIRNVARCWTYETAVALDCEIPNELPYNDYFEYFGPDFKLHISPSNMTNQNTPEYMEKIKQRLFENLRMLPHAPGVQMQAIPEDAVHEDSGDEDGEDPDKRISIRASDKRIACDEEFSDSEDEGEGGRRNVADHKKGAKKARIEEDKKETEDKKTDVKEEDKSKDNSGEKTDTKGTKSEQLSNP

[6] = molecular target: Protein deacetylase HDAC6 (Homo sapiens, UniProt Q9UBN7); assay: Inhibition of HDAC6 (unknown origin) using fluorogenic Boc-Lys(acetyl)-AMC as substrate preincubated for 5 mins followed by substrate addition measured after 30 mins by fluorescence-based assay
Sequence of Protein deacetylase HDAC6 (Q9UBN7 whole entry): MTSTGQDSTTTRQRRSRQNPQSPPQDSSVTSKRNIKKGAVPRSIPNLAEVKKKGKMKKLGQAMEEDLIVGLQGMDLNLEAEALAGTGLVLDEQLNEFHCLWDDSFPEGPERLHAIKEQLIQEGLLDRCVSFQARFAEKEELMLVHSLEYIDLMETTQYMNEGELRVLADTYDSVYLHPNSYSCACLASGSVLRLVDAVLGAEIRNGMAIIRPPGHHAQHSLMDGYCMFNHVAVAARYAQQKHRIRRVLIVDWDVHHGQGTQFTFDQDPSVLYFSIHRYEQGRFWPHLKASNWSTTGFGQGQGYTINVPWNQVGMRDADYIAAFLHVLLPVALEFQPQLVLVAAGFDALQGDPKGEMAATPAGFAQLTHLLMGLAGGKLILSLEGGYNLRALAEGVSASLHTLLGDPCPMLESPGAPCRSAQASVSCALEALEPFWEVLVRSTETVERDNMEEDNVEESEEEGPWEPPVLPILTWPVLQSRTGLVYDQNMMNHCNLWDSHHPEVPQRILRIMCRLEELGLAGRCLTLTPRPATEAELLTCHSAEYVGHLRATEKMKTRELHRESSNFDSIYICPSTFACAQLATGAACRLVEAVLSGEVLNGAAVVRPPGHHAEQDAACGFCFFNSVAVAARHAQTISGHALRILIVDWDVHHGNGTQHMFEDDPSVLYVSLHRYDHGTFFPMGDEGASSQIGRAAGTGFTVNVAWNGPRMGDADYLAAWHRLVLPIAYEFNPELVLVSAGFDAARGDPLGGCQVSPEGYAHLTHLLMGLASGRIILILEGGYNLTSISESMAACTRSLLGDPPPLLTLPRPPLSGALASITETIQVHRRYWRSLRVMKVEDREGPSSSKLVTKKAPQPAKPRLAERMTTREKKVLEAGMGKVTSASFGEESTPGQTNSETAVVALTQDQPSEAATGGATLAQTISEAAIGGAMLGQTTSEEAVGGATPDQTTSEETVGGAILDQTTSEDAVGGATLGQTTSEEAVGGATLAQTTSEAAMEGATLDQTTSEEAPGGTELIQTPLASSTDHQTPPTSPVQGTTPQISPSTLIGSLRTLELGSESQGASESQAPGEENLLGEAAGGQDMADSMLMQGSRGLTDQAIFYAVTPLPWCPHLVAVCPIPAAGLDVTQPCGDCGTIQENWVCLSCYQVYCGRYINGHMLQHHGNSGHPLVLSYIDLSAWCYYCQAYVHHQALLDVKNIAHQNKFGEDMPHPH

Histone deacetylase 3 = Histone deacetylase 3 (Homo sapiens, UniProt O15379)
Sequence of Histone deacetylase 3 (O15379 whole entry): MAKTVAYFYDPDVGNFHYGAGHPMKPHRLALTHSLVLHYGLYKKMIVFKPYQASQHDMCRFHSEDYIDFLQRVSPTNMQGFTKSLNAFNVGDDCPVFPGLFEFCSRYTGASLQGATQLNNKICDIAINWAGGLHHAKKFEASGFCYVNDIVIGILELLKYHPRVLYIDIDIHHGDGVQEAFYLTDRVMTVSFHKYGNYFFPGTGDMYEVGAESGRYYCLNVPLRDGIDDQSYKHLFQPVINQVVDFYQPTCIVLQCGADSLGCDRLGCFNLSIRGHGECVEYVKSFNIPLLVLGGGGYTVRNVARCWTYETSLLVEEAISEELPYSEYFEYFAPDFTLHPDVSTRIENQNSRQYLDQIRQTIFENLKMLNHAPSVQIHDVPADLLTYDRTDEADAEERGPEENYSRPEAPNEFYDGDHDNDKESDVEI

Histone deacetylase 1 = Histone deacetylase 1 (Homo sapiens, UniProt Q13547); assay: Inhibition of HDAC1 (unknown origin) using fluorogenic substrate preincubated for 5 mins followed by substrate addition measured after 30 mins by fluorescence-based assay
Sequence of Histone deacetylase 1 (Q13547 whole entry): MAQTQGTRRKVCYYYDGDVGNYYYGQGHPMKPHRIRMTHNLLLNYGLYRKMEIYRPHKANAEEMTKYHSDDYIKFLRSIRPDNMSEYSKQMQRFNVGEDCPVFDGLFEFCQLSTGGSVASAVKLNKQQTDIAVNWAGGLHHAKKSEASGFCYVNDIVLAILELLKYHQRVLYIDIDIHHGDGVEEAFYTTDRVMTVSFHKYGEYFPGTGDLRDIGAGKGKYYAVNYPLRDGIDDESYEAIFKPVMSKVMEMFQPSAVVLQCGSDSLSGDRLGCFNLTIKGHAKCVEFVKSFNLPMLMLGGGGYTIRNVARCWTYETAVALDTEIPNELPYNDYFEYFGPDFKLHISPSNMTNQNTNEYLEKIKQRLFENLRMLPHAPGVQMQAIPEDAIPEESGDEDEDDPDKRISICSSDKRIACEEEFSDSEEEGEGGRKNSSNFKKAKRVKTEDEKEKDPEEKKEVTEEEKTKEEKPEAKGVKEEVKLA

SMILES	IC50 (Histone deacetylase) [nM]	inhibition [1] [%]	IC50 (KG-1) [nM]	IC50 (MOLT-4) [nM]	IC50 (PC-3) [nM]	IC50 (HEL) [nM]	IC50 (K562) [nM]	also measured
Cc1c2ccc(N(C)c3ccnc(Nc4cccc(C(=O)Nc5ccccc5N)c4)n3)cc2nn1C	21300	63						
Cc1c2ccc(N(C)c3ccnc(Nc4ccc(C(=O)NCCCCCC(=O)Nc5ccccc5N)cc4)n3)cc2nn1C	3000	95	3150	870	> 5000	2060	4310	
Cc1c2ccc(N(C)c3ccnc(Nc4ccc(C(=O)NCCC(=O)NO)cc4)n3)cc2nn1C	> 20000	99						
Cc1c2ccc(N(C)c3ccnc(Nc4ccc(C(=O)NCCCCC(=O)Nc5ccccc5N)cc4)n3)cc2nn1C	15100	94						
Cc1c2ccc(N(C)c3ccnc(Nc4cccc(C(=O)NCCCCCC(=O)NO)c4)n3)cc2nn1C	180	90						
Nc1ccccc1NC(=O)c1ccc(CNC(=O)OCc2cccnc2)cc1 [ENTINOSTAT]			> 5000	450	> 5000	440	3660	IC50 (MDA-MB-231): 2550 nM; IC50 (ACHN): 2400 nM; IC50 (HT-1080): > 5000 nM; IC50 (HT-29 [2]): 3100 nM; IC50 (HeLa): > 5000 nM; inhibition [3]: inactive; IC50 (AGS): 340 nM
Cc1ccc(Nc2nccc(N(C)c3ccc4c(C)n(C)nc4c3)n2)cc1C(=O)NCCCCCC(=O)NO	820	87						
Cc1ccc(Nc2nccc(N(C)c3ccc4c(C)n(C)nc4c3)n2)cc1S(N)(=O)=O [PAZOPANIB]		95	> 5000	> 5000	> 5000	> 5000	> 5000	T/C (HT-29 [4]): 61%; IC50 (MDA-MB-231): > 5000 nM; IC50 (ACHN): > 5000 nM; IC50 (HT-1080): > 5000 nM; Activity (HUVEC): Active; IC50 (HT-29 [2]): > 5000 nM; IC50 (HeLa): > 5000 nM; inhibition in vivo at 50 mg/kg (HT-29 [5]): 44%; Activity (Thoracic aorta): Active; inhibition [3]: Active; IC50 (AGS): > 5000 nM
Cc1c2ccc(N(C)c3ccnc(Nc4ccc(C(=O)NCCCC(=O)Nc5ccccc5N)cc4)n3)cc2nn1C	19000	96						
Cc1c2ccc(N(C)c3ccnc(Nc4ccc(/C=C/C(=O)NO)cc4)n3)cc2nn1C	1400	95	1020	590	1600	750	1660	IC50 (Histone deacetylase 8): 2890 nM; IC50 (MDA-MB-231): 2590 nM; IC50 (ACHN): 3850 nM; IC50 (HT-1080): 3250 nM; IC50 (Histone deacetylase 2): 5300 nM; IC50 (HT-29 [2]): 2960 nM; IC50 (HeLa): 4930 nM; IC50 [6]: 1030 nM; IC50 (AGS): > 5000 nM
Cc1c2ccc(N(C)c3ccnc(Nc4cccc(C(=O)NO)c4)n3)cc2nn1C	> 20000	77						
Cc1c2ccc(N(C)c3ccnc(Nc4ccc(C(=O)NO)cc4)n3)cc2nn1C	11300	99						
Cc1c2ccc(N(C)c3ccnc(Nc4ccc(C(=O)NCCCCC(=O)NO)cc4)n3)cc2nn1C	680	94						
Cc1c2ccc(N(C)c3ccnc(Nc4ccc(C(=O)NCCCCCCCC(=O)NO)cc4)n3)cc2nn1C	25	92	930	270	3420	1040	1100	IC50 (HT-1080): > 5000 nM
Cc1c2ccc(N(C)c3ccnc(Nc4ccc(C(=O)NCC(=O)NO)cc4)n3)cc2nn1C	> 20000	95						
Cc1c2ccc(N(C)c3ccnc(Nc4ccc(C(=O)NCCCCCCCC(=O)Nc5ccccc5N)cc4)n3)cc2nn1C	8700	92	2680	560	> 5000	490	3970	IC50 (MDA-MB-231): 2570 nM; IC50 (ACHN): 3620 nM; IC50 (HT-1080): > 5000 nM; IC50 (Histone deacetylase 2): 1260 nM; IC50 (HT-29 [2]): 2960 nM; IC50 (HeLa): 3070 nM; IC50 (Histone deacetylase 3): 660 nM; IC50 (Histone deacetylase 1): 1460 nM; IC50 (AGS): > 5000 nM
Cc1c2ccc(N(C)c3ccnc(Nc4ccc(C(=O)NCCC(=O)Nc5ccccc5N)cc4)n3)cc2nn1C	> 20000	97						
Cc1c2ccc(N(C)c3ccnc(Nc4ccc(C(=O)NCCCCCC(=O)NO)cc4)n3)cc2nn1C	17	98	2310	600	> 5000	2560	2890	IC50 (HT-1080): > 5000 nM
Cc1c2ccc(N(C)c3ccnc(Nc4ccc(C(=O)NCC(=O)Nc5ccccc5N)cc4)n3)cc2nn1C	> 20000	98						
Cc1ccc(Nc2nccc(N(C)c3ccc4c(C)n(C)nc4c3)n2)cc1C(=O)NO	> 20000	74						
Cc1c2ccc(N(C)c3ccnc(Nc4ccc(C(=O)NCCCCCCC(=O)Nc5ccccc5N)cc4)n3)cc2nn1C	5000	93	3140	1150	> 5000	1160	4150	
Cc1c2ccc(N(C)c3ccnc(Nc4ccc(C(=O)NCCCC(=O)NO)cc4)n3)cc2nn1C	19800	99						
Cc1c2ccc(N(C)c3ccnc(Nc4cccc(/C=C/C(=O)NO)c4)n3)cc2nn1C	3000	97						
